Calls of active or inactive are those of the source. The calls are words filed in the database; no cut-off is given here.
Key:
MV4-11 [1] = experiment: Induction of apoptosis in human MV4-11 cells harboring wild type p53/FLT3-ITD mutant assessed as upregulation of P21WAF1/Cip1 expression at 50 to 200 nM after 24 hrs by Western blot analysis; type: functional, cell-based
Summary of the method: (§1)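 Cells (1,500,000 per well) grown 12 h, then drug-treated as specified. Lysed in RIPA buffer, sonicated, centrifuged, protein normalized by BCA. Run on 4–12% Bis-Tris gels in MES, transferred, probed overnight at 4 °C with primary antibodies at 1/1000. Actin served as reference for LC3-II quantitation.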

MV4-11 [2] = experiment: Induction of apoptosis in human MV4-11 cells harboring wild type p53/FLT3-ITD mutant assessed as c-FLIP degradation at 50 to 200 nM after 24 hrs by Western blot analysis; type: functional, cell-based; summary of the method: as §1
786-0 = experiment: Antiproliferative activity against human 786-0 cells assessed as reduction in cell viability after 48 hrs by CellTiter-Blue assay; type: functional; conditions: 786-0, 48 h, read-out: LC50 (the source's name)
Summary of the method: (§2)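 Cells grown in RPMI1640 with 10% FBS at 37 °C, 5% CO₂. 5,000–10,000 cells/well were pre-incubated overnight, and a time-zero CellTiter-Blue read was taken. Six 10-fold dilutions (top final 10 μM) were applied for 48 h, followed by 0.125 mg/mL CellTiter-Blue for 2–4 h. Resorufin fluorescence was read at ex 560/em 590 nm. […] Triplicates.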

[3] = AUC (0 to infinity) in CD1 mouse at 20 mg/kg, po via gavage after 24 hrs by LC-MS/MS analysis; type: ADME, organism-based; set-up: dose 20 mg/kg, time infinity, route oral; conditions: in vivo
Summary of the method: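 Male CD-1 mice, fasted overnight, 3 per route; compound in PBS with 5% DMSO, iv bolus 5 mg/kg or oral gavage 20 mg/kg. Blood sampled at 5, 15, 30 min and 1–24 h. Plasma protein-precipitated with acetonitrile plus internal standard, quantified by LC-MS/MS (MRM). AUC by linear trapezoidal method; parameters by non-compartmental analysis.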

MV4-11 [4] = experiment: Induction of apoptosis in human MV4-11 cells assessed as cleavage of pro caspase 3 at 200 nM after 24 hrs in presence of 50 uM z-VAD by Western blot analysis; type: functional, cell-based; summary of the method: as §1
DU-145 = experiment: Antiproliferative activity against human DU145 cells assessed as reduction in cell viability after 48 hrs by CellTiter-Blue assay; type: functional; conditions: DU-145, 48 h, read-out: LC50 (the source's name); summary of the method: as §2
MOLM-14 = experiment: Antiproliferative activity agaisnt human MOLM14 cells expressing wild type p53/FLT3-ITD mutant assessed as cell death at 10 uM after 48 hrs by CellTiter-blue assay; type: functional, cell-based
Histone deacetylase 8 = Histone deacetylase 8 (Homo sapiens, UniProt Q9BY41); experiment: (§3) Inhibition of recombinant full length human C-terminal His-tagged HDAC8 expressed in baculovirus infected Sf9 cells using Boc-Lys (trifluoroacetyl)-AMC as substrate preincubated for 1 hr followed by substrate addition and measured after 2 hrs by fluorescence based micro plate reader analysis
Histone deacetylase 8, sequence (Q9BY41 whole entry): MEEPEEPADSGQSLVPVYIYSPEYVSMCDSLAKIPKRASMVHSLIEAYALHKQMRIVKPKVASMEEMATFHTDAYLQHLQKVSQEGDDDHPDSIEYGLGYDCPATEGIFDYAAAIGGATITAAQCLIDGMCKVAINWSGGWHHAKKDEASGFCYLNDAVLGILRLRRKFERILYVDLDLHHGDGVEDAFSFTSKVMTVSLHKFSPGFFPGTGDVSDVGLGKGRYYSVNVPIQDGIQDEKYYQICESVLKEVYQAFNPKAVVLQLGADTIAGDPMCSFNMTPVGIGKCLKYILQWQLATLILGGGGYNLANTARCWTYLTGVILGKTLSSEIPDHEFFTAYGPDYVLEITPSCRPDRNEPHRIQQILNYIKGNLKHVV
Summary of the method: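 Recombinant HDAC8 preincubated with test agent at 30 °C for 1 h. Boc-Lys(trifluoroacetyl)-AMC added (final 50 μM), 2 h at 30 °C. Stopped with trypsin/TSA developer for 30 min; fluorescence read at 360/460 nm. Inhibition relative to control wells; IC50 by variable-slope fit.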

RS4-11 = experiment: Induction of apoptosis in human RS4:11 cells harboring wild type p53/FLT3 assessed as cleavage of pro-caspase 3 at 200 nM after 24 hrs by Western blot analysis; type: functional, cell-based; summary of the method: as §1
[5] = target: 72 kDa type IV collagenase (Homo sapiens) (UniProt P08253); experiment: Inhibition of MMP-2 (unknown origin) at 10 to 50 uM incubated for 10 to 15 mins and measured after 2 hrs by fluorescence based assay
72 kDa type IV collagenase (Homo sapiens), sequence (P08253 110-660 limits assumed): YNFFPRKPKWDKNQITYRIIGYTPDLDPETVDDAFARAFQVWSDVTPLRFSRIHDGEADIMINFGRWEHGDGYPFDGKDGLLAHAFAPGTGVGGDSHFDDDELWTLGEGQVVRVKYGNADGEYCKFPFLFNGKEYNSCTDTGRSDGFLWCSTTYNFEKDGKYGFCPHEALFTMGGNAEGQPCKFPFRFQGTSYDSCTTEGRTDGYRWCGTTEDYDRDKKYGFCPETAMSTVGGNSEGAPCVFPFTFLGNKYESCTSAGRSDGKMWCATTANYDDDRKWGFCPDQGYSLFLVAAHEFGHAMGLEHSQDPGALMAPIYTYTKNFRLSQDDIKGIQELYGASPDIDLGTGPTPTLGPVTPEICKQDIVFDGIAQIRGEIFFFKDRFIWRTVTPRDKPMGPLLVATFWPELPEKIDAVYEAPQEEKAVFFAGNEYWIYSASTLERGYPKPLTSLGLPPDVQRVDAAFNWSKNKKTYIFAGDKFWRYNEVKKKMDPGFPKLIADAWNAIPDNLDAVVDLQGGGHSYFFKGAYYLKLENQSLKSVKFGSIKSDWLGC
Summary of the method: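 MMP-2/MMP-9 in activation buffer with test agent (final 50 and 10 μM), 10–15 min incubation, then fluorogenic substrate added. Incubated 2 h at 37 °C; fluorescence read at 320/405 nm. Kit MMP inhibitor was the positive control.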

NCI-H226 = experiment: Antiproliferative activity against human NCI-H226 cells assessed as reduction in cell viability after 48 hrs by CellTiter-Blue assay; type: functional; conditions: NCI-H226, 48 h, read-out: LC50 (the source's name); summary of the method: as §2
EKVX = experiment: Antiproliferative activity against human EKVX cells assessed as reduction in cell viability after 48 hrs by CellTiter-Blue assay; type: functional; conditions: read-out: LC50 (the source's name); summary of the method: as §2
HCT-116 = experiment: Antiproliferative activity against human HCT116 cells assessed as reduction in cell viability after 48 hrs by CellTiter-Blue assay; type: functional; conditions: HCT-116, 48 h, read-out: LC50 (the source's name); summary of the method: as §2
T47D = experiment: Antiproliferative activity against human T47D cells assessed as reduction in cell viability after 48 hrs by CellTiter-Blue assay; type: functional; conditions: read-out: LC50 (the source's name)
Summary of the method: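 NCI-60 panel lines grown in RPMI1640 with 10% FBS at 37 °C, 5% CO₂. Seeded at 5,000–10,000 cells/well and pre-incubated overnight. Exposed for 48 h to six 10-fold dilutions (top final 10 μM), with a time-zero plate read at dosing. CellTiter-Blue (0.125 mg/mL) for 2–4 h, fluorescence 560/590 nm, triplicate curves.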

HCC 2998 = experiment: Antiproliferative activity against human HCC2998 cells assessed as reduction in cell viability after 48 hrs by CellTiter-Blue assay; type: functional; conditions: HCC 2998, 48 h, read-out: LC50 (the source's name); summary of the method: as §2
Histone deacetylase 7 = Histone deacetylase 7 (Homo sapiens, UniProt Q8WUI4); experiment: as §3, with “recombinant” for “recombinant full length”, “N-terminal GST-tagged HDAC7 (518 to end residues)” for “C-terminal His-tagged HDAC8”
Histone deacetylase 7, sequence (Q8WUI4 whole entry): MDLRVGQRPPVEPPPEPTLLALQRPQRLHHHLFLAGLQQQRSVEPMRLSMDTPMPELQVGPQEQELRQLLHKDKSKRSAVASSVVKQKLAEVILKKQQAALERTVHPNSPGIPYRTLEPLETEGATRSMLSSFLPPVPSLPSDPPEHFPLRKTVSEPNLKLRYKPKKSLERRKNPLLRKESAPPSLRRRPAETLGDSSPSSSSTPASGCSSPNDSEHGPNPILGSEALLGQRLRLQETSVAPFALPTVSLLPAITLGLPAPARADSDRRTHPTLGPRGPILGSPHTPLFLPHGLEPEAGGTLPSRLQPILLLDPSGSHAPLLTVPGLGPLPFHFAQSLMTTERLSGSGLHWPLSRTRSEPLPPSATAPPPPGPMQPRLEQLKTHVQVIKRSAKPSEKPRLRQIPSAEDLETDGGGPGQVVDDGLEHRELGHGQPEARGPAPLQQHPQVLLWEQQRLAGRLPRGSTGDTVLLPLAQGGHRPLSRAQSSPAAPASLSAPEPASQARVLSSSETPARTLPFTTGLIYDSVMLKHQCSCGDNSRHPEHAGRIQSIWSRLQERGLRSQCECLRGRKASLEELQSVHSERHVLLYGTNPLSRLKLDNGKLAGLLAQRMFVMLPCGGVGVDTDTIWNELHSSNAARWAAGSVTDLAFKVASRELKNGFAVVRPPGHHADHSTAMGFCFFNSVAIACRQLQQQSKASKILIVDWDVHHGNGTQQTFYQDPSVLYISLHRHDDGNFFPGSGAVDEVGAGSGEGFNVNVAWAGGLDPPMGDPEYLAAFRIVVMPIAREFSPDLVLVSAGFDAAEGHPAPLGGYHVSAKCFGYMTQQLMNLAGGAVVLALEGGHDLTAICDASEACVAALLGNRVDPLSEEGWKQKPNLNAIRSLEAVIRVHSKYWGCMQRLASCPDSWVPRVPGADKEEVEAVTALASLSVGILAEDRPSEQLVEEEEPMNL

NCI/ADR-RES = experiment: Antiproliferative activity against human NCI/ADR-RES cells assessed as reduction in cell viability after 48 hrs by CellTiter-Blue assay; type: functional; conditions: read-out: LC50 (the source's name); summary of the method: as §2
[6] = Mutagenecity in Salmonella typhimurium TA100 at 10 uM in presence of S9 liver homogenate after 2 to 3 days by mini-Ames test; type: toxicity; conditions: salmonella enterica subsp. enterica serovar typhimurium, s9, 10 µM
Summary of the method: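 Compound was tested at a final 10 μM undiluted plus four serial dilutions, with S9 mix and glucose/biotin/trace-histidine exposure solution, for 100 min at 37 °C. Reversion medium was added and cultures dispensed to 96 wells for 2–3 days at 37 °C. Yellow or partial-yellow wells were scored positive; 2-aminoanthracene was the positive control.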

MV4-11 [7] = experiment: Induction of apoptosis in human MV4-11 cells harboring wild type p53/FLT3-ITD mutant assessed as XIAP degradation at 50 to 200 nM after 24 hrs by Western blot analysis; type: functional, cell-based; summary of the method: as §1
HL-60(TB) = experiment: Antiproliferative activity against human HL-60(TB) cells assessed as reduction in cell viability after 48 hrs by CellTiter-Blue assay; type: functional; conditions: HL-60, 48 h, read-out: LC50 (the source's name); summary of the method: as §2
NCI-H522 = experiment: Antiproliferative activity against human NCI-H522 cells assessed as reduction in cell viability after 48 hrs by CellTiter-Blue assay; type: functional; conditions: NCI-H522, 48 h, read-out: LC50 (the source's name); summary of the method: as §2
MDA-MB-468 = experiment: Antiproliferative activity against human MDA-MB-468 cells assessed as reduction in cell viability after 48 hrs by CellTiter-Blue assay; type: functional; conditions: MDA-MB-468, 48 h, read-out: LC50 (the source's name); summary of the method: as §2

In the case of `CCCNNC(=O)/C=C/c1ccc(CNCCc2c(C)[nH]c3ccccc23)cc1.O=C(O)C(F)(F)F`, the Activity (MV4-11 [1]) is reported as “Active”, the Activity (MV4-11 [2]) is reported as “Active” and the CC50 (786-0) is reported as greater than 10 µM. The AUC [3] was 265 ng·h/mL, the Activity (MV4-11 [4]) was “inactive” and the CC50 (DU-145) was greater than 10 µM. The Activity (MOLM-14) was “Active”, the IC50 (Histone deacetylase 8) was 1.76 µM and the Activity (RS4-11) was “Active”. The inhibition [5] was “inactive”, the CC50 (NCI-H226) was 0.46 µM and the CC50 (EKVX) was greater than 10 µM. For the same compound, the CC50 (HCT-116) was 0.879 µM, the CC50 (T47D) was greater than 10 µM and the CC50 (HCC 2998) was 1.76 µM. The IC50 (Histone deacetylase 7) was greater than 10 µM, the CC50 (NCI/ADR-RES) was greater than 10 µM and the Activity [6] was “Non-Toxic”. For the same compound, the Activity (MV4-11 [7]) was “Active”, the CC50 (HL-60(TB)) was greater than 10 µM and the CC50 (NCI-H522) was greater than 10 µM. It also gave a CC50 (MDA-MB-468) greater than 10 µM.

Reference: ChEMBL document CHEMBL4342521 (J Med Chem, 2020)
